# Bioassay records from PubChem.
# GAA850 FXN act: increases GAA850 frataxin promoter reporter activity. 360,000 compounds, 0.56% hits. activation, % at 6 µM. HEK293 lucGAA850 FXN promoter luciferase reporter, 24 h; percent of 10 µM SAHA response;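 active = activation above the average of all compounds screened plus 3 SD, cutoff fixed separately per campaign, cut at about 7.5% in these data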;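 note: 0% = DMSO wells and 100% = 10 µM SAHA wells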
# proCasp3 act: activators of human procaspase-3 | P42574 | recombinant procaspase-3 D3A, Ac-DEVD-pNA absorbance 405 nm | activation, % at 8.5 µM | 330,000 compounds, 0.11% hits | AID 463141;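 active = activation above the mean of all tested compounds plus 3 SD, cut at about 21% in these data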;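 note: 0% = DMSO alone and 100% = DMSO wells spiked with extra 5 µM PC-3 D3A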
#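 Compound: 8.5 µM single point, 0.8% DMSO / Material: Autoprocessing-dead procaspase-3 D3A mutant enzyme / Timing: 1 h preincubation plus 2 h reaction at 25 °C / Medium: Zinc-free HEPES/NaCl buffer with 0.01% Triton X-100 at pH 7.4 / Technique: 405 nm absorbance of p-nitroaniline, reads at 0 and 120 min / Repeats: one well per compound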
# procasp7 counter: counter-screen: procaspase-7 (human) activation; AID 463210; activation, % at 8.5 µM; recombinant procaspase-7, Ac-DEVD-pNA absorbance 405 nm; D23A/D198A/D206A triple mutant, cannot self-cleave; scale: DMSO 0, 5 µM enzyme 100; 330,000 compounds, 0.093% hits;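 active = percent activation above the screen-wide mean plus 3 SD, cut at about 25% in these data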
# Target sequence (P55210 whole entry D23A/D198A/D206A): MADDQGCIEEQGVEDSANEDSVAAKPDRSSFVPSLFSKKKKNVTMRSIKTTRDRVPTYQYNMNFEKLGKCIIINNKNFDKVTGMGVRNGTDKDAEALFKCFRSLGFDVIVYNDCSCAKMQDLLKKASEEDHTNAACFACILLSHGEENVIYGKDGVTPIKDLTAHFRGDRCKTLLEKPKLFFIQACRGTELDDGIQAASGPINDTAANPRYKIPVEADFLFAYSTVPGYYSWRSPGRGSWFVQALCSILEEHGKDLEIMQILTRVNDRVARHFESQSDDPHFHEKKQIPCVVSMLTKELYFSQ
#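 Test system: Procaspase-7 triple mutant (PC-7 D3A). Also added: Ac-DEVD-pNA substrate, 400 µM as added. Schedule: 1 h enzyme–compound preincubation and 2 h substrate reaction, both 25 °C. Signal: p-Nitroaniline absorbance at 405 nm, read at 0 and 120 min. Control set: low DMSO alone, high DMSO plus 5 µM PC-7.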
# GAA30 FXN cntr: activates GAA30 frataxin promoter, counter-screen for GAA850 activators; shares compounds with GAA850 FXN act; activation, % at 6 µM; 1,900 compounds, 66% hits; HEK293 lucGAA30 FXN promoter luciferase, 24 h; DMSO = 0%, 5 µM ipriflavone = 100%; AID 588350;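 active = mean activation above the mean of solvent-only control wells plus 3 SD, cut at about 22% in these data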;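 note: counterscreen of GAA850 promoter hits where activity marks nonselective or luminescence artifacts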
# GAA850 confirm: confirmation of GAA850 frataxin (FXN) promoter activators; shares compounds with GAA850 FXN act; HEK293 lucGAA850 FXN promoter luciferase reporter, 24 h; 100% = activation by SAHA; activation, % at 6 µM; 1,900 compounds, 86% hits;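 active = mean activation above a set limit taken from the primary screen, cut at about 8% in these data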;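 note: 0% = DMSO wells and 100% = 10 µM SAHA wells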
# Starred values were filed as active, the others as inactive; x = not tested or not shown. The list is not random: actives were taken first. Their share in the collection is about 0.7%.
SMILES,GAA850 FXN act,proCasp3 act,procasp7 counter,GAA30 FXN cntr,GAA850 confirm
O=C(Nc1cc2c(cc1C(=O)O)OCCCO2)c1ccc(F)cc1F,3,9,-2,x,x
CC(C)C[C@@]12C(=O)N(c3ccc(Br)cc3)C(=O)N1[C@H](c1ccc(Br)cc1)[C@@H]1C(=O)N(C(C)(C)C)C(=O)[C@@H]12,17*,-6,5,18,18*
Cn1cc(-c2ccccc2C(N)=O)c(=O)c2cc(Cl)ccc21,-1,-2,-4,x,x
CCOC(=O)C1(CCCc2ccccc2)CCN(C(=O)CN2C(=O)CSC2=O)CC1,0,-3,-7,x,x
O=S(=O)(c1cccs1)N1CCN(c2ccccc2F)CC1,7.7*,-2,-12,12,7
COc1ccccc1Nc1nc(N)nc(-c2oc3ccccc3c2C)n1,2,5,1,x,x
O=C(N/N=C/c1ccc2c(c1)OCO2)c1cccs1,7,1,-21,x,x
Cc1ccc(N(C(=O)c2csnn2)C(C(=O)NC2CCCC2)c2cccnc2)c(C)c1 (stereo unspecified),0,-3,2,x,x
Cc1ccc(-c2nnc3c4ccccc4c(C)nn23)cc1S(=O)(=O)N1CCN(C)CC1,1,7,10,x,x
CC(=O)c1cccc(Nc2nc(-c3ccccc3)cs2)c1,7.8*,6,-5,101*,28*
Cc1coc2c(C)c3oc(=O)c(CCC(=O)NCCCN4CCCC4=O)c(C)c3cc12,-1,2,-6,x,x
COc1ccc(C(=O)Cn2cnc3ccccc3c2=O)c(OC)c1,7.7*,x,x,57*,24*
O=C(Cc1cccc(NC(=O)C2CCCN(C(=O)C3CCCCC3)C2)c1)Nc1cccc(C(=O)N2CCOCC2)c1 (stereo unspecified),-2,x,x,x,x
CCOC(=O)c1nc(Nc2ccccc2)c2ccccc2n1,-1,3,-7,x,x
CC(C)NC(=O)N(C)C[C@@H]1OCc2ccccc2-c2c(n(C)c3ccccc23)C(=O)N([C@@H](C)CO)C[C@@H]1C,5,x,x,x,x
Cc1ccc2c(c1)[C@H]1[C@H](CO2)[C@H](c2ccccc2)[C@]2(C)C(=O)N(Cc3ccccc3)CC(=O)N12,9.0*,-3,0,16,11*
COc1ccc(CCNS(=O)(=O)c2ccc(-c3ccc(=O)[nH]n3)o2)cc1OC,1,5,-6,x,x
Cc1cccc(-c2ocnc2C(=O)N2CCN(C(=O)c3cccs3)CC2)c1,-1,3,-6,x,x
COc1ccccc1C(=O)Nc1ccc2c(c1)nc1n2CCSC1,8.0*,7,10,98*,27*
FC(F)(F)c1cccc(-n2c(Cn3nnc4ccccc43)n[nH]c2=S)c1,0,0,-8,x,x
Cc1ccccc1-c1cc(C(=O)O)n(CC2CC(c3cccnc3)=NO2)n1 (stereo unspecified),-1,-1,13,x,x
CCS/C(N)=N/N=C/c1cc(C)ccc1O,3,-2,4,x,x
CC(Oc1ccc(C(C)(C)C)cc1)C(=O)NCC(c1ccco1)N1CCCC1 (stereo unspecified),8.4*,-1,4,16,9.6*
N#C/C(=C\c1ccc([N+](=O)[O-])o1)c1nc2ccccc2[nH]1,x,5,-7,x,x
C=C1CCN([C@H](C(=O)Nc2ccc(OC)cc2)C(C)C)S(=O)(=O)c2ccccc21,9.5*,-6,4,15,12*
SMILES,GAA850 FXN act,proCasp3 act,procasp7 counter,GAA30 FXN cntr,GAA850 confirm
CCN(CC)S(=O)(=O)c1ccc(N2CCCC2)c(NC(=O)Cc2ccc(OC)cc2)c1,6,-8,-5,x,x
CN(C)c1ccc(O)c2c1CC1CC3C(N(C)C)C(=O)C(C(N)=O)=C(O)[C@@]3(O)C(=O)C1=C2O (stereo partly specified),25*,0,-14,24*,7
O=C(NC1CCN(Cc2ccc(Cl)c(Cl)c2)CC1)c1ccccc1,-1,5,6,x,x
CC(C)CC(NC(=O)OC(C)(C)C)c1cn([C@@H](Cc2ccc(O)cc2)C(=O)N2CCN(C(=O)OC(C)(C)C)CC2)nn1 (stereo partly specified),2,6,1,x,x
CCOC(=O)C1=C(C)NC2=C(C(=O)CCC2)C1c1cccs1 (stereo unspecified),-1,-12,0,x,x
COC(CN1CCc2c(C)nc3c(C#N)cnn3c21)OC,2,-2,13,x,x
CCOC(=O)c1sc(N/N=C/c2ccccc2)nc1C,7.6*,-15,-15,134*,40*
OCCCNc1cc(-c2ccnc(Nc3cccc(Cl)c3)n2)ccn1,-14,2,-9,x,x
